Data taken from ChEMBL document CHEMBL1154810, “Synthesis, characterization and biocidal activity of new organotin complexes of 2-(3-oxocyclohex-1-enyl)benzoic acid” (Eur J Med Chem, 2010).
≈ marks a conversion by molar mass, not a printed value.

Experiments:
Candida albicans = assay: Antimicrobial activity against Candida albicans ATCC 18804 after 48 hrs; type: functional; details: ATCC 18804, 48 h
Method in brief: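 Broth microdilution MIC per NCCLS M27-A in RPMI 1640. Yeasts were pre-grown on Sabouraud medium, 24 h for C. albicans and 48 h for C. neoformans. Compound solution was added to wells, then incubated 37 °C for 48 h. Ketoconazol was the positive control and DMSO 1 and 2% in RPMI the negative controls. Triplicate runs. MIC was the lowest concentration giving an optically clear well, judged visually against the drug-free growth control.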

HEK293 = assay: Cytotoxicity against HEK293 cells after 24 hrs by MTT assay; type: cell-based, Homo sapiens

| Molecule | MIC (Candida albicans) [µM] | IC50 (HEK293) [nM] |
| --- | --- | --- |
| CC(=O)N1CCN(c2ccc(OCC3COC(Cn4ccnc4)(c4ccc(Cl)cc4Cl)O3)cc2)CC1 (configuration not stated) [KETOCONAZOLE] | 0.24 (≈ 0.128 µg/mL) | – |
| CHLOROTRIMETHYLSTANNANE | – | 8 |
| CHLOROTRIPHENYLSTANNANE | – | 10 |
| DIBUTYLDICHLOROSTANNANE | – | 30 |
| DICHLORODIMETHYLSTANNANE | – | 10 |
| DICHLORODIPHENYLSTANNANE | – | 50 |
| TRIBUTYLCHLOROSTANNANE | – | 40 |
